# According to PubChem BioAssay:
# The source made the active and inactive calls.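 The calls were made as follows, unless noted: active = Her2 level under about 52% in both replicate screens, with viability over 70% of control (limit read from the data); inconclusive = Her2 under the limit in one screen only, or viability under 70%; inactive = Her2 level above the set limit.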
# Experiments:
# [1] = Her2 expression decrease, cell viability multiplex – SKBR3 breast tumor cells, AlphaScreen, ATP viability, primary screen (AID 461); conditions: SKBR3 Her2 protein level, 18-24 h, measured here: SKBR3 viability, ATP luminescence, at 10 µM;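 as to Her2 level: lower value means less Her2 protein in the cells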;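 as to viability: percent of carrier control wells set as 100% viability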
# [2] = target: Receptor tyrosine-protein kinase erbB-2 (Homo sapiens) (UniProt P04626); assay: as above; conditions: 18-24 h, at 10 µM, stronger effect = lower value
# Sequence of Receptor tyrosine-protein kinase erbB-2 (Homo sapiens) (P04626 whole entry, looked up): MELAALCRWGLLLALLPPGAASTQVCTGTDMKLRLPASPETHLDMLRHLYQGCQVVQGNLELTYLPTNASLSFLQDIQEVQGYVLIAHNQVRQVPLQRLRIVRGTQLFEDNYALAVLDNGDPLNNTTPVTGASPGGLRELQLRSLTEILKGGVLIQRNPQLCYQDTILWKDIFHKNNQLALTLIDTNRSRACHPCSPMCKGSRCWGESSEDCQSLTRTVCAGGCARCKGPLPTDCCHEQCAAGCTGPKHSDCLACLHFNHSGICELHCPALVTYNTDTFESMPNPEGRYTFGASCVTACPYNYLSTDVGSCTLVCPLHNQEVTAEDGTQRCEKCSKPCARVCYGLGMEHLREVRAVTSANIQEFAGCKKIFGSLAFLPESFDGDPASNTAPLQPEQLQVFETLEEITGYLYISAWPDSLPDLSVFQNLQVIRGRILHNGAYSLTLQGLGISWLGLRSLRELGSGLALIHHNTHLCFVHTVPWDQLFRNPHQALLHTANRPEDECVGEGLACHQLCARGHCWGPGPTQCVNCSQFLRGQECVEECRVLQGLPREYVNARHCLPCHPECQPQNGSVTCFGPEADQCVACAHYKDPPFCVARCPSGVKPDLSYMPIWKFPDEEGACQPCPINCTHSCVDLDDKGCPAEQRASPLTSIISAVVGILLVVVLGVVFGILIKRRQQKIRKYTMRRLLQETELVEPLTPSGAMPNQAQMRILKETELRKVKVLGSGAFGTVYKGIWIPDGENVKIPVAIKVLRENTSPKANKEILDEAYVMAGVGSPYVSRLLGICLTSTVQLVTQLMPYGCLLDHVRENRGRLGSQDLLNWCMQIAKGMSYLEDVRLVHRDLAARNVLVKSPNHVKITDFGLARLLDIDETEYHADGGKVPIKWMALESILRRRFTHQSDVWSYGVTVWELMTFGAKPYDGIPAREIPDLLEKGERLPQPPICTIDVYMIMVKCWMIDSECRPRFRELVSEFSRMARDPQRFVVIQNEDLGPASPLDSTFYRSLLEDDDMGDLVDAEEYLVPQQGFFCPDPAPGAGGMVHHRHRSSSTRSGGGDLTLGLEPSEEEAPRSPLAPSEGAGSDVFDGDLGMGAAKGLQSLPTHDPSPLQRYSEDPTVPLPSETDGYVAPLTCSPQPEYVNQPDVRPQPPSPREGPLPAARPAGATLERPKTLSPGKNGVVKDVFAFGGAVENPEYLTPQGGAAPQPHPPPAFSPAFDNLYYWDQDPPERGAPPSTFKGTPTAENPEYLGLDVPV
# [3] = reduced viability of SK-BR-3 breast cancer cells – cell-based, 24 h, human, pilot screen (AID 572;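 active = viability at or below 10% of carrier control in both of two separate runs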;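 also: compound exposure lasted between 18 and 24 h rather than exactly 24 h; 100% = carrier-treated control wells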); conditions: SK-BR-3 viability, CellTiter-Glo luminescence, at 10 µM, stronger effect = lower value
# [4] = HUVEC growth inhibition – cell-based, human, primary screen (AID 575;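 active = viability at or below 30% in both replicate assays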;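 also: 100% = median of untreated cell wells with 0.1% DMSO on each plate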); conditions: HUVEC proliferation, CellTiter-Glo luminescence, 72 h; at 10 µM; stronger effect = lower value
# Procedure, shortened: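 Test system: HUVEC primary cells. Quantity: 1250 endothelial cells in each well. Dosing: single-point 10 µM, DMSO 0.1% final. Incubation: 72 h treatment at 37 °C. Measured by: CTG luminescence. Control set: DMSO cell controls and MePR drug controls. Plate: collagen-coated 384-well format.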
# [5] = H69AR cell proliferation blockers – human, duplicate replicates, primary screen (AID 580;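 active = viability at or under a set limit in both replicates, limit being median viability minus 3 SD, cut at about 48% in these data, passing the limit was not always enough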;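 also: 100% = mean luminescence of untreated wells and 0% = no signal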); conditions: H69AR lung tumor cells viability, ATP luminescence, 72 h; at 10 µM; stronger effect = lower value
# [6] = MRP1 drug-resistance reversers in H69AR cells – cell-based, doxorubicin co-treatment, pilot screen (AID 601;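 active = viability loss from added drug above about 55%, and viability with drug at most 40%, in both replicates, limit read from the data, passing the limit was not always enough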); conditions: CellTiter-Glo, 72 h, at 10 µM; for differential viability (reversal): stronger effect = higher value
# [7] = yeast transport mutant growth inhibition pilot in 384-well plates, post-Golgi transport modulator project (AID 636; in the data active = inhibition above about 31%); conditions: absorbance 615 nm, about 18 h, stronger effect = higher value
# [8] = growth suppression of yeast trafficking mutant, preliminary HTS, modulators of trafficking downstream of Golgi apparatus project, 1536-format plate, OD 615 nm (AID 637; in the data active = inhibition above about 30%); conditions: yeast transport mutant growth, absorbance 615 nm, 18 h; stronger effect = higher value
# [9] = H69AR cells + 2 uM doxorubicin, measured here: viability with 2 uM doxorubicin, stronger effect = lower value
# [10] = H69AR cells, compound alone cytotoxicity
Compound,viability [1] [%],Her2 level [2],viability [3],viability [4],viability [5],differential viability (reversal) ([6]; H69AR cells + 2 uM doxorubicin),"viability [6, 9] [%]","viability [6, 10] [%]",inhibition [7],inhibition [8]
O=C(c1cccc(C(=O)N2CCN(c3ccccc3)CC2)c1)N1CCN(c2ccccc2)CC1,95.5,106% (inactive),95.5% (inactive),81.3% (inactive),90.7% (inactive),6.69% (inactive),84,90.7,-2.47% (inactive),-0.33% (inactive)
O=C(Cc1ccccc1)N1CCCC(c2nc(-c3cccs3)no2)C1 (stereo not given),91.5,111% (inactive),91.5% (inactive),95.5% (inactive),102% (inactive),16.8% (inactive),85.7,102,-5.27% (inactive),-3.61% (inactive)
Cc1cc(=O)n2[nH]c(COc3ccccc3)nc2n1,101,105% (inactive),101% (inactive),94.1% (inactive),108% (inactive),14% (inactive),94,108,-5.33% (inactive),-6.13% (inactive)
CCOC(=O)c1ccc(COC(=O)CCc2nc3ccccc3[nH]c2=O)o1,92,96.5% (inactive),92% (inactive),100% (inactive),92.1% (inactive),-4.18% (inactive),96.2,92.1,-1.32% (inactive),5.08% (inactive)
O=C(NCc1ccco1)C1CC(=O)N(c2ccc(F)cc2)C1 (stereo not given),96.5,97% (inactive),96.5% (inactive),108% (inactive),108% (inactive),16% (inactive),91.5,108,-0.93% (inactive),-1.61% (inactive)
CCOC(=O)C1CCCN(c2cc(=O)n(Cc3ccc(F)cc3)c(=O)[nH]2)C1 (stereo not given),92,87% (inactive),92% (inactive),92.6% (inactive),97.2% (inactive),3.08% (inactive),94.1,97.2,-4.67% (inactive),0.33% (inactive)
Cc1nnc(SCC(=O)N2CCC(C(=O)Nc3nccs3)CC2)n1Cc1ccccc1,91.5,80% (inactive),91.5% (inactive),96.2% (inactive),91.5% (inactive),5.37% (inactive),86.1,91.5,-3.87% (inactive),0.33% (inactive)
CCn1nnc(NC(=O)c2ccc(-c3ccc(Cl)cc3)o2)n1,87.5,122% (inactive),87.5% (inactive),90% (inactive),91.2% (inactive),3.21% (inactive),88,91.2,-6.62% (inactive),-0.66% (inactive)
Cc1nc2ccc(CCO)cc2s1,97.5,95.5% (inactive),97.5% (inactive),102% (inactive),93.9% (inactive),-0.945% (inactive),94.8,93.9,-5.89% (inactive),0.79% (inactive)
Cc1cc(O)c(C(C)C)cc1N=C1CSC(=O)N1,89,78.5% (inactive),89% (inactive),95.3% (inactive),87.7% (inactive),1.7% (inactive),86,87.7,-2.11% (inactive),-1.82% (inactive)
CSc1ccc(-c2nc(CSCC(=O)N3CCOCC3)c(C)o2)cc1,102,91% (inactive),102% (inactive),85.2% (inactive),103% (inactive),6.36% (inactive),97.1,103,-0.67% (inactive),-2.26% (inactive)
COc1ccccc1N1CCN(C(=O)CSc2nc(-c3ccccc3)cc(=O)[nH]2)CC1,87.5,124% (inactive),87.5% (inactive),80.8% (inactive),88.1% (inactive),-1.75% (inactive),89.8,88.1,-3.16% (inactive),-6.83% (inactive)
CCCCCn1c(N2CCN(Cc3ccccc3)CC2)nc2c1c(=O)[nH]c(=O)n2C,110,78% (inactive),110% (inactive),93.3% (inactive),76.9% (inactive),23.7% (inactive),53.2,76.9,-6.67% (inactive),-2.46% (inactive)
Cc1ccc(C2Nc3ccccc3-c3nc4ccccc4n32)o1 (stereo not given),97,89.5% (inactive),97% (inactive),54.4% (inactive),38.3% (active),-18.1% (inactive),56.4,38.3,-1.37% (inactive),4.44% (inactive)
CCSc1nnc(NC(=O)C(CC)(C(F)(F)F)C(F)(F)F)s1,79.5,120% (inactive),79.5% (inactive),68.9% (inactive),74% (inactive),0.58% (inactive),73.4,74,0.41% (inactive),33.3% (active)
CC1(C)C(=O)Nc2ccccc2N1C(=O)COC(=O)Cn1cnc2ccccc2c1=O,110,112% (inactive),110% (inactive),110% (inactive),96.3% (inactive),1.74% (inactive),94.5,96.3,-3.55% (inactive),-5.5% (inactive)

Compound,viability [1] [%],Her2 level [2],viability [3],viability [4],viability [5],differential viability (reversal) ([6]; H69AR cells + 2 uM doxorubicin),"viability [6, 9] [%]","viability [6, 10] [%]",inhibition [7],inhibition [8]
CCOC(=O)Cn1nc(-c2ccc(C)cc2)ccc1=O,99,115% (inactive),99% (inactive),94.1% (inactive),100% (inactive),15.4% (inactive),84.6,100,-5.32% (inactive),7.21% (inactive)
CC(=O)N1CCc2cc(S(=O)(=O)NCCC3=CCCCC3)ccc21,108,85% (inactive),108% (inactive),64% (inactive),91.1% (inactive),-7.85% (inactive),99,91.1,-3.29% (inactive),-2.22% (inactive)
COc1ccc2[nH]c(=O)c(CN(CCO)S(=O)(=O)c3ccc4c(c3)OCCO4)cc2c1,85,97.5% (inactive),85% (inactive),99.8% (inactive),94% (inactive),6.97% (inactive),87,94,-5.07% (inactive),-2.3% (inactive)
Cc1ccc(-n2nnnc2SCC(=O)c2cc(C)n(CC3CCCO3)c2C)cc1 (stereo not given),83.5,106% (inactive),83.5% (inactive),70.8% (inactive),86% (inactive),-9.62% (inactive),95.7,86,-5.07% (inactive),0.48% (inactive)
CC1Cc2cc(/C(O)=C3/C(=O)C(=O)N(CCN4CCOCC4)C3c3cccc(O)c3)ccc2O1 (stereo not given),98.5,120% (inactive),98.5% (inactive),98.9% (inactive),106% (inactive),2.56% (inactive),104,106,3.2% (inactive),-5.32% (inactive)
CC(=O)c1coc2ccc(OCC(=O)O)cc12,104,90.5% (inactive),104% (inactive),105% (inactive),98% (inactive),5.29% (inactive),92.7,98,-4% (inactive),-4.26% (inactive)
CN1CCCN(CC(O)COCc2cccs2)CC1 (stereo not given),89.5,84% (inactive),89.5% (inactive),87.3% (inactive),111% (inactive),14.2% (inactive),96.6,111,-5.54% (inactive),-1.8% (inactive)
CCOc1ccccc1CNC(=O)CCN1C(=O)COc2ccccc21,104,110% (inactive),104% (inactive),88.8% (inactive),92.9% (inactive),3.42% (inactive),89.5,92.9,-1.15% (inactive),-7% (inactive)
COCCn1c(CN2CCN(c3cccc(Cl)c3)CC2)nc2c1c(=O)n(C)c(=O)n2C,85,85% (inactive),85% (inactive),64.7% (inactive),72.9% (inactive),17.6% (inactive),55.4,72.9,-5.87% (inactive),1.83% (inactive)
c1ccc(CCNc2ccc3nncn3n2)cc1,82,89.5% (inactive),82% (inactive),95.6% (inactive),86.5% (inactive),3.48% (inactive),83,86.5,-2.53% (inactive),0.98% (inactive)
COCCN(CCOC)S(=O)(=O)c1ccc(C(=O)Nc2nnc(C3CC3)o2)cc1,75,86% (inactive),75% (inactive),80.5% (inactive),82.7% (inactive),-1.53% (inactive),84.2,82.7,-3.65% (inactive),1.48% (inactive)
CC(C)(C)OC(=O)N1CCC(C(=O)N[C@H](Cc2ccccc2)C(=O)O)CC1,101,93.5% (inactive),101% (inactive),108% (inactive),98.2% (inactive),3.02% (inactive),95.1,98.2,-10.4% (inactive),3.5% (inactive)
COc1ccccc1N(CC(=O)NCc1ccccc1)S(C)(=O)=O,103,92.5% (inactive),103% (inactive),106% (inactive),97% (inactive),3.07% (inactive),93.9,97,-9.19% (inactive),-7.33% (inactive)
CCN(CC(=O)Nc1ccc(S(N)(=O)=O)cc1)S(=O)(=O)c1cc(C)ccc1OC,76.5,105% (inactive),76.5% (inactive),109% (inactive),114% (inactive),14.4% (inactive),99.2,114,-3.55% (inactive),-1.67% (inactive)
CC1=C/C(=C/N(C)c2ccccc2)C(=O)S1,109,94% (inactive),109% (inactive),79.7% (inactive),89.3% (inactive),4.12% (inactive),85.2,89.3,0.41% (inactive),-3.49% (inactive)
